Source: ChEMBL document CHEMBL2040770, “Finger loop inhibitors of the HCV NS5b polymerase. Part II. Optimization of tetracyclic indole-based macrocycle leading to the discovery of TMC647055” (Bioorg Med Chem Lett, 2012)

Key:
Hepatitis C virus = experiment: Antiviral activity against Hepatitic C virus genotype 1b clone ET infected in human Huh7 replicon cells after 72 hrs by luciferase reporter gene assay; format: functional, organism-based, Hepacivirus hominis; details: Huh-7, 72 h
[1] = Drug uptake in Sprague-Dawley rat liver at 10 mg/kg, po measured after 7 hrs; format: ADME, organism-based; set-up: dose 10 mg/kg, route oral; details: read-out: Drug uptake
Outline: (§1)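 Male Sprague–Dawley rats (n = 3) received a single oral dose of 10 mg/kg in PEG400/2% vitamin E-TPGS. Liver concentration was measured 7 h post-dosing, and the liver/plasma concentration ratio was taken at that same 7 h time point.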

[2] = Oral bioavailability in Sprague-Dawley rat at 10 mg/kg; format: ADME, organism-based; details: in vivo
Outline: (§2)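 Male Sprague–Dawley rats (n = 3) given a single iv dose of 2 mg/kg in PEG400/saline 70:30 and a single oral dose of 10 mg/kg in PEG400/2% vitamin E-TPGS. Plasma kinetics were followed to give plasma clearance, Cmax and oral bioavailability.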

[3] = Clearance in Sprague-Dawley rat at 2 mg/kg, iv and 10 mg/kg, po; format: ADME, organism-based; details: in vivo; outline: as §2
[4] = Ratio of drug uptake in Sprague-Dawley rat liver to plasma at 10 mg/kg, po measured after 7 hrs; format: ADME, organism-based; set-up: dose 10 mg/kg, route oral; outline: as §1
[5] = Metabolic stability in rat liver microsomes assessed as compound metabolized at 5 uM after 15 mins; format: ADME, Microsome; details: read-out: Drug metabolism
Outline: (§3)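 Rat or human liver microsomes incubated with compound at 5 µM for 15 min. Stability is given as % of compound metabolized.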

[6] = Selectivity index, ratio of CC50 for human Huh7 cells to EC50 for Hepatitic C virus genotype 1b clone ET; format: toxicity, cell-based, Huh-7; details: read-out: Ratio CC50/EC50
Outline: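 Selectivity index computed in Huh-7 cells as CC50/EC50.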

[7] = Metabolic stability in human liver microsomes assessed as compound metabolized at 5 uM after 15 mins; format: ADME, Microsome; details: read-out: Drug metabolism; outline: as §3
[8] = Cmax in Sprague-Dawley rat at 10 mg/kg, po; format: ADME, organism-based; set-up: dose 10 mg/kg, route oral; details: in vivo; outline: as §2
[9] = Cmax in dog at 10 mg/kg, po; format: ADME, organism-based, Canis lupus familiaris; set-up: dose 10 mg/kg, route oral; details: in vivo
Outline: (§4)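 Dogs given a single oral dose of 10 mg/kg. Peak plasma concentration and plasma AUC extrapolated to infinity were determined, reported in µM and µM h.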

[10] = AUC (0 to infinity) in dog at 10 mg/kg, po; format: ADME, organism-based, Canis lupus familiaris; set-up: time infinity, dose 10 mg/kg, route oral; details: plasma; outline: as §4
[11] = Inhibition of cytochrome P450; format: ADME
Canis familiaris = experiment: Volume of distribution at steady state in dog at 10 mg/kg, po; format: ADME, organism-based, Canis lupus familiaris; set-up: dose 10 mg/kg, route oral; details: in vivo
[12] = Oral bioavailability in dog at 10 mg/kg; format: ADME, organism-based, Canis lupus familiaris; details: in vivo
Rattus norvegicus = organism: Rattus norvegicus; experiment: Drug metabolism in Sprague-Dawley rat assessed as reactive acyl glucuronides formation; format: ADME, organism-based; details: in vivo
[13] = Plasma clearance in dog at 10 mg/kg, po; format: ADME, organism-based, Canis lupus familiaris; set-up: dose 10 mg/kg, route oral

Row | Compound | EC50 (Hepatitis C virus) | concentration at 7 h [1] | bioavailability [2] | clearance [3] | Kp at 7 h [4] | metabolised at 0.25 h, 5 µM [5] | selectivity ratio [6] | metabolised at 0.25 h, 5 µM [7] | further results
1 | CN1CCOCCN(C)S(=O)(=O)NC(=O)c2ccc3c(C4CCCCC4)c(n(C)c3c2)-c2ccccc2OCC1=O | 190 nM | 1720 ng/mL | 21% | 128 mL/min/kg | 64 |  |  |  | 
2 | COc1ccc2c(c1)C=C1Cn3c-2c(C2CCCCC2)c2ccc(cc23)C(=O)NS(=O)(=O)N(C)CCCCCCN(C)C1=O | 160 nM |  |  |  |  | 46% | 150 | 99% | 
3 | COc1ccc2c(c1)C=C1Cn3c-2c(C2CCCCC2)c2ccc(cc23)C(=O)NS(=O)(=O)N(C)CCCCN(C)C1=O | 82 nM | 5000 ng/mL | 76% | 40 mL/min/kg | 23 | 26% | > 330 | 56% | Cmax [8]: 800 ng/mL
4 | COc1ccc2c(c1)C=C1Cn3c-2c(C2CCCCC2)c2ccc(cc23)C(=O)NS(=O)(=O)N(C)CCCN(C)C1=O | 680 nM |  |  |  |  | 28% | 72 | 18% | 
5 | COc1ccc2c(c1)C=C1Cn3c-2c(C2CCCCC2)c2ccc(cc23)C(=O)NS(=O)(=O)NCCN(C)CCNC1=O | 470 nM |  |  |  |  | 23% | > 68 | 7% | 
6 | COc1ccc2c(c1)C=C1Cn3c-2c(C2CCCCC2)c2ccc(cc23)C(=O)NS(=O)(=O)N(C)CCCCCNC1=O | 130 nM | 6320 ng/mL | 6% | 70 mL/min/kg | 341 | 27% | > 400 | 32% | Cmax [8]: 30 ng/mL
7 | COc1ccc2c(c1)C=C1Cn3c-2c(C2CCCCC2)c2ccc(cc23)C(=O)NS(=O)(=O)N(C)CCN(C)CCNC1=O | 550 nM |  |  |  |  |  | > 58 |  | 
8 | COc1ccc2c(c1)C=C1Cn3c-2c(C2CCCCC2)c2ccc(cc23)C(=O)NS(=O)(=O)N2CCN(CCNC1=O)CC2 | 860 nM |  |  |  |  | 16% | > 40 | 10% | 
9 | CN1CCOCCN(C)S(=O)(=O)NC(=O)c2ccc3c(C4CCCCC4)c4n(c3c2)CC(=Cc2cc(Cl)ccc2-4)C1=O | 280 nM |  |  |  |  | 22% | 150 | 16% | 
10 | CN1CCOCCN(C)S(=O)(=O)NC(=O)c2ccc3c(C4CCCCC4)c4n(c3c2)CC(=Cc2cc(F)ccc2-4)C1=O | 72 nM | 6560 ng/mL | 52% | 61.7 mL/min/kg | 62 | 37% | > 250 | 38% | Cmax [8]: 272 ng/mL
11 | CN1CCCCN(C)S(=O)(=O)NC(=O)c2ccc3c(C4CCCCC4)c4n(c3c2)CC(=Cc2ccc(Cl)cc2-4)C1=O | 14500 nM |  |  |  |  | 30% | > 2 | 29% | 
12 | COc1ccc2c(c1)C=C1Cn3c-2c(C2CCCCC2)c2ccc(cc23)C(=O)NS(=O)(=O)N(C)CCCCNC1=O | 912 nM |  |  |  |  | 13% | > 40 | 20% | 
13 | COc1ccc2c(c1)C=C1Cn3c-2c(C2CCCCC2)c2ccc(cc23)C(=O)NS(=O)(=O)NCCCCN(C)C1=O | 550 nM |  |  |  |  | 25% | > 58 | 27% | 
14 | COc1ccc2c(c1)C=C1Cn3c-2c(C2CCCCC2)c2ccc(cc23)C(=O)NS(=O)(=O)N(C)CCN2CCN(CC2)C1=O | 180 nM | 299 ng/mL | 3% | 157 mL/min/kg | 108 | 17% | > 170 | 26% | Cmax [8]: 6 ng/mL
15 | COc1ccc2c(c1)C=C1Cn3c-2c(C2CCCCC2)c2ccc(cc23)C(=O)NS(=O)(=O)N(C(C)C)CCCCN(C)C1=O | 330 nM |  |  |  |  | 12% | > 100 | 80% | 
16 | COc1ccc2c(c1)C1C[C@]13Cn1c-2c(C2CCCCC2)c2ccc(cc21)C(=O)NS(=O)(=O)N(C)CCOCCN(C)C3=O (stereo not given in full) | 40 nM | 3200 ng/mL | 51% | 86.7 mL/min/kg | 38 | 72% |  | 95% | 
17 | COc1ccc2c(c1)C1C[C@@]13Cn1c-2c(C2CCCCC2)c2ccc(cc21)C(=O)NS(=O)(=O)N(C)CCOCCN(C)C3=O (stereo not given in full) | 800 nM |  |  |  |  |  |  |  | 
18 | COc1ccc2c(c1)C[C@@H]1Cn3c-2c(C2CCCCC2)c2ccc(cc23)C(=O)NS(=O)(=O)N(C)CCOCCN(C)C1=O |  | 898 ng/mL | 15% | 53.3 mL/min/kg | 22 | 42% |  | 63% | 
19 | CCN(CC)C1CCN(C(=O)Cn2c(-c3ccc(Cl)cc3)c(C3CCCCC3)c3ccc(C(=O)O)cc32)CC1 | 127 nM |  |  |  |  |  |  |  | 
20 | COc1ccc2c(c1)C=C1Cn3c-2c(C2CCCCC2)c2ccc(cc23)C(=O)NS(=O)(=O)N(C)CCOCCN(C)C1=O [TMC-647055] | 82 nM | 7800 ng/mL | > 66% | 53.3 mL/min/kg | 46 | 30% | > 300 | 35% | Cmax [9]: 10.2 µM; Cmax [8]: 440 ng/mL; AUC(0-inf) [10]: 25.8 µM·h; inhibition (INH) [11]: Not Active; Vdss (Canis familiaris): 0.32 L/kg; bioavailability [12]: 87%; Drug metabolism (Rattus norvegicus): Not Active; CL/F [13]: 9 mL/min/kg
